This is a sample that favours compounds with a hit; in the whole collection about 3.5% have one here.
RGS4 block – inhibitors of human RGS4; P49798; HEK293 M3R/RGS4 inducible, Fluo-4 calcium flux; stronger effect = higher value; triggered by carbachol at its EC20; B-score at 10 µM; actives 0.45% (n = 310,000);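 active = B-score, a plate-corrected calcium signal, over three deviations above library mean, with baseline fluorescence within five deviations of library mean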;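 also: RGS4 expression induced by doxycycline in cells with stable M3 receptor; B-score is computed from the integrated fluorescence ratio over baseline after carbachol; higher B-score means a larger calcium signal and so more RGS4 inhibition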
Target sequence (P49798 whole entry, looked up): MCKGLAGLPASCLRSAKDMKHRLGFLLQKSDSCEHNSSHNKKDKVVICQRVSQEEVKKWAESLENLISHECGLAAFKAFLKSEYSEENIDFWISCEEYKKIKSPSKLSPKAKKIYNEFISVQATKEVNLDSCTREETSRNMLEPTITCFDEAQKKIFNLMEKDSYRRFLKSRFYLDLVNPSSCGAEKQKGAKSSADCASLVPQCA
MrgX1 antagonist – antagonists of human MrgX1 receptor | MRGX1-HEK293 calcium flux, Fluo-4, BAM8-22 antagonism; stronger effect = lower value | B-score at 10 µM | AID 588676 | actives 1.3% (n = 310,000) | Q96LB2;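 active = calcium-response B-score plate-corrected more than 3 library SD below zero, starting fluorescence within 5 deviations, no agonist response on first addition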;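 also: peak minus trough fluorescence over baseline after final BAM8-22 challenge near maximal dose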
Target sequence (Q96LB2 whole entry, looked up): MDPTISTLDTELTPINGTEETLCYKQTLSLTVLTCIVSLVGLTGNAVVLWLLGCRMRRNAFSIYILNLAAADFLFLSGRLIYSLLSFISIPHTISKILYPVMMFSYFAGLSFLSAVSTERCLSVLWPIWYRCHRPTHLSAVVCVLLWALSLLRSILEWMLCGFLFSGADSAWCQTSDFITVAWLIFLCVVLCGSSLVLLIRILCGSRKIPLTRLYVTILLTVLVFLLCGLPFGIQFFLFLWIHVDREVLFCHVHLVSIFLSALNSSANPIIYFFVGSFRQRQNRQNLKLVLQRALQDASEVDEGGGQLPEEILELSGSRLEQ
MrgX1 PAM – human MrgX1 positive allosteric modulation, primary screen; MrgX1-HEK293, Fluo-4 calcium flux, FDSS; stronger effect = higher value; Q96LB2; B-score at 10 µM; AID 588675; actives 0.63% (n = 310,000);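 active = plate-corrected calcium response at least 3 library SD above typical, normal starting fluorescence, not activating the receptor alone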;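 also: compound read alongside a low EC10 to EC30 dose of BAM8-22 agonist; peak minus trough fluorescence over baseline measured at the second addition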
MrgX1 ag – agonists of human MrgX1 receptor | Q96LB2 | AID 588627 | actives 0.44% (n = 310,000) | MrgX1-HEK293 cells, Fluo-4 calcium fluorescence, agonist mode; stronger effect = higher value | B-score at 10 µM;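 active = calcium response B-score plate-corrected fluorescence ratio at least 3 library SD, with starting fluorescence B-score inside 5 SD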
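Material: MrgX1-expressing HEK293 cells; input: 15,000 cells per well; doses: test compound given as first of three sequential additions; schedule: overnight plating before 1 h dye loading; technique: Fluo-4 NW calcium-flux fluorescence, kinetic read; evaluation: baseline-normalised fluorescence change ratio, B-scored; control set: plate-wise positive and negative controls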
RGS4 act – potentiators or activators of RGS4 | B-score at 10 µM | actives 0.92% (n = 310,000) | HEK293 M3R/inducible RGS4, carbachol calcium flux Fluo4; stronger effect = lower value;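 active = B-score of the integrated calcium signal more than 4 SD below the library mean, with starting fluorescence not abnormally high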;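 also: negative B-score means reduced calcium response which marks RGS4 activation or potentiation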
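Material: M3R-expressing HEK293 line, RGS4 induced by doxycycline | Schedule: Overnight RGS4 induction, 30 min dye load 37 °C, 20 min compound RT | Measured by: Fluo4 fluorescence kinetic imaging of calcium | Read-out: Integrated calcium ratio converted to B score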
RGS4 block valid – validation of RGS4 inhibitors | shares compounds with RGS4 block | HEK293 M3R/RGS4, carbachol calcium Fluo-4 fluorescence; carbachol added at its EC20; 0 = buffer wells, 100 = carbachol control | calcium response, % at 10 µM | actives 65% (n = 1,700) | AID 492999;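 active = duplicate-averaged calcium response above the buffer-only control mean plus 5 SD of those controls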;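 also: integrated fluorescence ratio F max minus min over baseline F0; higher response in RGS4-induced cells means RGS4 inhibition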
M3R Ca ctr – counter-screen for RGS4 inhibitors: effect in non-induced cells. HEK293 M3R non-induced, carbachol calcium Fluo-4; submaximal (EC20) carbachol stimulus; buffer wells 0%, carbachol control wells 100%. activity (percent), % at 10 µM. actives 20% (n = 1,900). shares compounds with RGS4 block. AID 493000; call rule not given here;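 also: RGS4 induction absent so cells express M3R without RGS4; higher means more calcium signal and flags a non-specific hit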
RGS4 inh ctr2 – signal in non-induced cells without carbachol, RGS4 inhibitor counter-screen; shares compounds with RGS4 block; HEK293 M3R/RGS4 non-induced, Fluo-4 calcium, no carbachol; normalised: buffer wells 0%, carbachol wells 100%; calcium response (agonist-mode artifact), % at 10 µM; actives 22% (n = 1,900);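 active = duplicate-averaged calcium rise in uninduced cells above buffer wells' mean plus 5 SD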
* = called active by the depositor.

How did O=C(C1=C(O)C(=O)N(Cc2ccco2)C1c1cccc([N+](=O)[O-])c1)c1ccco1 (centres undefined) do in these assays?
RGS4 block: inactive; MrgX1 antagonist: inactive; MrgX1 PAM: inactive; MrgX1 ag: inactive; RGS4 act: inactive; RGS4 block valid: inactive; M3R Ca ctr: inactive; RGS4 inh ctr2: inactive

How did Cc1cc(C)c2nc(N3CCC(C(=O)NCC4CCCO4)CC3)sc2c1 (centres undefined) do in these assays?
RGS4 block: inactive; MrgX1 antagonist: inactive; MrgX1 PAM: inactive; MrgX1 ag: inactive; RGS4 act: inactive

How did CCc1cccc(NC(=O)C2CCN(S(=O)(=O)c3ccc4[nH]c(=O)ccc4c3)CC2)c1 do in these assays?
RGS4 block: inactive; MrgX1 antagonist: inactive; MrgX1 PAM: inactive; MrgX1 ag: inactive; RGS4 act: inactive

How did CSCCC(N=C(NS(=O)(=O)c1ccc(Br)cc1)c1ccccc1)C(=O)O (centres undefined) do in these assays?
RGS4 block: inactive; MrgX1 antagonist: inactive; MrgX1 PAM: inactive; MrgX1 ag: inactive; RGS4 act: inactive

How did Nc1ccc(O)c(-c2nc3ccccc3s2)c1 do in these assays?
RGS4 block: inactive; MrgX1 antagonist: inactive; MrgX1 PAM: inactive; MrgX1 ag: inactive; RGS4 act: inactive

Results for N#C/C(=C\c1ccc([N+](=O)[O-])o1)C(=O)Nc1ccc(F)cc1 ?
RGS4 block: 7*; MrgX1 antagonist: inactive; MrgX1 PAM: inactive; MrgX1 ag: inactive; RGS4 act: inactive; RGS4 block valid: 20%*; M3R Ca ctr: inactive; RGS4 inh ctr2: inactive

What do the screens show for `CC(=N\Nc1ccc(Cl)cc1)/C(=N/O)C(=O)Nc1ccccc1`?
RGS4 block: 5.7*; MrgX1 antagonist: inactive; MrgX1 PAM: inactive; MrgX1 ag: inactive; RGS4 act: inactive; RGS4 block valid: 14%*; M3R Ca ctr: inactive; RGS4 inh ctr2: inactive

How did CCOc1ccc(NC(=O)CN2CCN(C(=O)C3CCCO3)CC2)cc1 (centres undefined) do in these assays?
RGS4 block: inactive; MrgX1 antagonist: inactive; MrgX1 PAM: inactive; MrgX1 ag: inactive; RGS4 act: inactive

What do the screens show for `CC(=O)c1ccc(OCCn2cnc3ccccc32)cc1`?
RGS4 block: inactive; MrgX1 antagonist: inactive; MrgX1 PAM: inactive; MrgX1 ag: inactive; RGS4 act: inactive

What do the screens show for `Cc1nnc(N/N=C/c2cc([N+](=O)[O-])c(N3CCC(C)CC3)cc2N2CCC(C)CC2)n1N`?
RGS4 block: 4.9*; MrgX1 antagonist: inactive; MrgX1 PAM: inactive; MrgX1 ag: inactive; RGS4 act: inactive; RGS4 block valid: 9.5%*; M3R Ca ctr: 36%*; RGS4 inh ctr2: inactive

Results for Cc1ccc(C)c(-c2cc(C(=O)Nc3cccc(C(=O)O)c3)c3ccccc3n2)c1 ?
RGS4 block: inactive; MrgX1 antagonist: inactive; MrgX1 PAM: inactive; MrgX1 ag: inactive; RGS4 act: inactive

What do the screens show for `O=C(c1ccc(N2CCN(S(=O)(=O)c3ccccc3)CC2)c([N+](=O)[O-])c1)N1CCOCC1`?
RGS4 block: inactive; MrgX1 antagonist: inactive; MrgX1 PAM: inactive; MrgX1 ag: inactive; RGS4 act: inactive

Results for O=C(NCc1ccco1)Nc1ccc2nsnc2c1 ?
RGS4 block: 6.5*; MrgX1 antagonist: inactive; MrgX1 PAM: inactive; MrgX1 ag: inactive; RGS4 act: inactive; RGS4 block valid: inactive; M3R Ca ctr: inactive; RGS4 inh ctr2: inactive

How did Fc1ccc(C2N(c3ccccc3)C(=S)N3CCCN23)cc1 (centres undefined) do in these assays?
RGS4 block: inactive; MrgX1 antagonist: inactive; MrgX1 PAM: inactive; MrgX1 ag: inactive; RGS4 act: inactive

What do the screens show for `CN(C(=O)c1cccc(C(F)(F)F)c1)C1CCCc2ccccc21` (centres undefined)?
RGS4 block: inactive; MrgX1 antagonist: inactive; MrgX1 PAM: inactive; MrgX1 ag: inactive; RGS4 act: inactive

Results for S=C(Nc1ccccc1)Nc1nc2ccccc2n1CCOc1ccc(Br)cc1 ?
RGS4 block: 5*; MrgX1 antagonist: inactive; MrgX1 PAM: inactive; MrgX1 ag: inactive; RGS4 act: inactive; RGS4 block valid: 10%*; M3R Ca ctr: inactive; RGS4 inh ctr2: inactive

Results for Cc1ccsc1/C=N/NC(=S)NCCc1ccccc1 ?
RGS4 block: 8.6*; MrgX1 antagonist: inactive; MrgX1 PAM: inactive; MrgX1 ag: inactive; RGS4 act: inactive; RGS4 block valid: 18%*; M3R Ca ctr: inactive; RGS4 inh ctr2: inactive

How did Cc1noc(NS(=O)(=O)c2ccc(N/C=C\C(=O)c3cccc4ccccc34)cc2)c1C do in these assays?
RGS4 block: 5.9*; MrgX1 antagonist: inactive; MrgX1 PAM: inactive; MrgX1 ag: inactive; RGS4 act: inactive; RGS4 block valid: inactive; M3R Ca ctr: inactive; RGS4 inh ctr2: inactive

How did O=C1NC[C@@H](Cc2cccc3ccccc23)N(CCC23CC4CC(CC(C4)C2)C3)C1=O do in these assays?
RGS4 block: 4.8*; MrgX1 antagonist: inactive; MrgX1 PAM: inactive; MrgX1 ag: inactive; RGS4 act: inactive; RGS4 block valid: 12%*; M3R Ca ctr: 32%*; RGS4 inh ctr2: inactive

How did CCCCCn1nc(C(=O)OCC(=O)c2c(N)n(C)c(=O)n(C)c2=O)c2ccccc2c1=O do in these assays?
RGS4 block: inactive; MrgX1 antagonist: inactive; MrgX1 PAM: inactive; MrgX1 ag: inactive; RGS4 act: inactive

How did Fc1ccc(C2c3[nH]c4ccccc4c3CCN2CCCn2cccn2)cc1 (centres undefined) do in these assays?
RGS4 block: inactive; MrgX1 antagonist: inactive; MrgX1 PAM: inactive; MrgX1 ag: inactive; RGS4 act: inactive

Results for Oc1ccc(C23CC4CC(CC(C4)C2)C3)cc1O ?
RGS4 block: 22*; MrgX1 antagonist: inactive; MrgX1 PAM: inactive; MrgX1 ag: inactive; RGS4 act: inactive; RGS4 block valid: 16%*; M3R Ca ctr: 52%*; RGS4 inh ctr2: 15%*

Compound activity (PubChem)
